# Activity calls are given as the source filed them. No cut-off for these calls is given here. Numbered stars: 1 amine (or outer) side, 2 acyl side, 3 side chain; on linkers, the order of the positions; unused ones are H or OH. Bridge positions count the residues as written; N and C are the ends. Square brackets hold non-standard residues; d marks the D form. Peptide text beside a SMILES is read from it. I, II: the chains in the order shown. Actinocin(1to9) = Cc1c2oc3c(C)ccc(C(=O)[*:2])c3nc-2c(C(=O)[*:1])c(N)c1=O; NMeV = CN[C@H](C(=O)O)C(C)C; Sar = CNCC(=O)O
# How the values were obtained:
# Staphylococcus aureus [1] = experiment: microbe, parasite or virus in culture; details: isolate d20A1
# Staphylococcus aureus [2] = experiment: Antibacterial activity against Staphylococcus aureus NCTC 8325 after 16 to 20 hrs by broth microdilution method; type: functional
# Procedure, shortened: (§1)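 Broth microdilution in cation-adjusted Mueller Hinton broth. Compounds were serially diluted twofold in DMSO at 50-fold final strength (2% DMSO final). The inoculum was 1 × 10^4 cells per well. Plates were incubated at 37 °C for 16–20 h, and growth was read as absorbance at 600 nm.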
# [3] = Selectivity ratio of MIC for MBX-1090-resistant Staphylococcus aureus isolate d20A1 to MIC for Staphylococcus aureus NCTC 8325; type: functional
# Procedure, shortened: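 Ratio of resistant-mutant MIC to NCTC 8325 MIC. Both MICs came from broth microdilution in cation-adjusted MHB with 2% DMSO final and 1 × 10^4 cells per well, incubated at 37 °C for 16–20 h and read at 600 nm.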
# Staphylococcus aureus [4] = experiment: Antibacterial activity against Staphylococcus aureus NCTC 8325 after 16 to 20 hrs by broth microdilution method in presence of efflux pump inhibitor reserpine; type: functional
# Procedure, shortened: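 Broth microdilution in cation-adjusted MHB with reserpine at 20 µg/ml final in the medium as efflux inhibitor. Twofold DMSO dilutions were made (2% DMSO final) with 1 × 10^4 cells per well. Incubation was 37 °C for 16–20 h, with growth read at 600 nm.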
# Staphylococcus aureus [5] = experiment: Antibacterial activity against Staphylococcus aureus NCTC 8325 harboring genetic deletion of mepRA gene and carrying expression vector pG154 with mepA gene after 16 to 20 hrs by broth microdilution method; type: functional
# Procedure, shortened: as §1
# Staphylococcus aureus [6] = experiment: Antibacterial activity against Staphylococcus aureus NCTC 8325 harboring genetic deletion of mepRA gene and carrying expression vector pG154 after 16 to 20 hrs by broth microdilution method in presence of anhydrous tetracycline; type: functional
# Procedure, shortened: (§2)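 Broth microdilution in cation-adjusted MHB containing anhydrous tetracycline at 100 ng/ml final to induce the pG154 expression vector. Twofold DMSO compound dilutions were used (2% DMSO final) with 1 × 10^4 cells per well. Incubation was 37 °C for 16–20 h, and absorbance was read at 600 nm.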
# Staphylococcus aureus [7] = experiment: Antibacterial activity against Staphylococcus aureus NCTC 8325 carrying expression vector pG154 after 16 to 20 hrs by broth microdilution method in presence of anhydrous tetracycline; type: functional
# Procedure, shortened: as §2
# Staphylococcus aureus [8] = experiment: Antibacterial activity against Staphylococcus aureus NCTC 8325 harboring genetic deletion of mepRA gene and carrying expression vector pG154 after 16 to 20 hrs by broth microdilution method; type: functional
# Procedure, shortened: as §1
# Staphylococcus aureus [9] = experiment: Antibacterial activity against Staphylococcus aureus NCTC 8325 carrying expression vector pG154 with mepA gene after 16 to 20 hrs by broth microdilution method in presence of anhydrous tetracycline; type: functional
# Procedure, shortened: as §2
# Staphylococcus aureus [10] = experiment: Antibacterial activity against Staphylococcus aureus NCTC 8325 carrying expression vector pG154 with mepA gene after 16 to 20 hrs by broth microdilution method; type: functional
# Procedure, shortened: as §1
# Staphylococcus aureus [11] = experiment: Induction of mepA gene expression in Staphylococcus aureus NCTC 8325 at 0.125 ug/ml by RT-PCR analysis; type: functional, organism-based
# Procedure, shortened: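 S. aureus overnight culture diluted 1/200 in TSB and grown at 37 °C with shaking (250 rpm) to OD600 0.3. Triplicate 5 ml aliquots were exposed to compound or DMSO (2% final) for 3 h at 37 °C. RNA was purified and DNase-treated; 1 µg was reverse-transcribed with random hexamers, with a no-RT control. mepA signal was normalized to rho, untreated set to 1; three experiments, SD.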
# [12] = Dissociation constant, pKa of the compound; type: physicochemical
# Staphylococcus aureus [13] = experiment: Antibacterial activity against Staphylococcus aureus NCTC 8325 harboring genetic deletion of mepRA gene after 16 to 20 hrs by broth microdilution method; type: functional
# Procedure, shortened: as §1
# Staphylococcus aureus [14] = experiment: Induction of mepR gene expression in Staphylococcus aureus NCTC 8325 at 0.125 ug/ml by RT-PCR analysis; type: functional, organism-based
# Staphylococcus aureus [15] = experiment: Antibacterial activity against Staphylococcus aureus NCTC 8325 harboring genetic deletion of mepRA gene and carrying expression vector pG154 with mepA gene after 16 to 20 hrs by broth microdilution method in presence of anhydrous tetracycline; type: functional
# Procedure, shortened: as §2
# Staphylococcus aureus [16] = experiment: Antibacterial activity against Staphylococcus aureus NCTC 8325 carrying expression vector pG154 after 16 to 20 hrs by broth microdilution method; type: functional
# Procedure, shortened: as §1
# Staphylococcus aureus [17] = experiment: Selectivity ratio of MIC for Staphylococcus aureus NCTC 8325 to MIC for Staphylococcus aureus NCTC 8325 in presence of efflux pump inhibitor reserpine; type: functional
# Procedure, shortened: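 MICs by modified broth microdilution in cation-adjusted Mueller Hinton broth. Twofold dilutions were made in DMSO at 50× (2% DMSO final), with 1 × 10^4 cells per well. Growth was read as A600 after 16–20 h at 37 °C. Reserpine was added to the medium at 20 µg/ml final to inhibit efflux.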
# Staphylococcus aureus [18] = experiment: Antibacterial activity against Staphylococcus aureus NCTC 8325 harboring genetic deletion of mepR gene after 16 to 20 hrs by broth microdilution method; type: functional
# Procedure, shortened: as §1
# Staphylococcus aureus [19] = experiment: Upregulation of mepA gene expression in MBX-1090-resistant Staphylococcus aureus isolate d20A1 at 0.4 ug/ml by RT-PCR analysis relative to wild type; type: functional
# Staphylococcus aureus [20] = experiment: Modulation of ribE gene expression in MBX-1090-resistant Staphylococcus aureus isolate d20A1 at 0.4 ug/ml by RT-PCR analysis relative to wild type; type: functional
# Staphylococcus aureus [21] = experiment: Modulation of ribD gene expression in MBX-1090-resistant Staphylococcus aureus isolate d20A1 at 0.4 ug/ml by RT-PCR analysis relative to wild type; type: functional
# Staphylococcus aureus [22] = experiment: Upregulation of mepB gene expression in MBX-1090-resistant Staphylococcus aureus isolate d20A1 at 0.4 ug/ml by RT-PCR analysis relative to wild type; type: functional
# Staphylococcus aureus [23] = experiment: Modulation of ribH gene expression in MBX-1090-resistant Staphylococcus aureus isolate d20A1 at 0.4 ug/ml by RT-PCR analysis relative to wild type; type: functional
# Staphylococcus aureus [24] = experiment: Upregulation of conventional hypothetical protein mRNA expression in MBX-1090-resistant Staphylococcus aureus isolate d20A1 at 0.4 ug/ml by RT-PCR analysis relative to wild type; type: functional
# Staphylococcus aureus [25] = experiment: Modulation of ribA gene expression in MBX-1090-resistant Staphylococcus aureus isolate d20A1 at 0.4 ug/ml by RT-PCR analysis relative to wild type; type: functional
# Staphylococcus aureus [26] = experiment: Downregulation of protein A gene expression in MBX-1090-resistant Staphylococcus aureus isolate d20A1 at 0.4 ug/ml by RT-PCR analysis relative to wild type; type: functional
smiles,measurement,setting,value
CO[C@H]1/C=C/O[C@@]2(C)Oc3c(C)c(O)c4c(O)c(c(/C=N/N5CCN(C)CC5)c(O)c4c3C2=O)NC(=O)/C(C)=C\C=C\[C@H](C)[C@H](O)[C@@H](C)[C@@H](O)[C@@H](C)[C@H](OC(C)=O)[C@@H]1C [RIFAMPIN],MIC,Staphylococcus aureus [1],0.0122 µg/mL
same,MIC,Staphylococcus aureus [2],0.0122 µg/mL
CC(=O)O[C@H]1C[C@@]2(C)[C@@H](C[C@@H](O)[C@H]3[C@@]4(C)CC[C@@H](O)[C@@H](C)[C@@H]4CC[C@@]32C)/C1=C(\CCC=C(C)C)C(=O)O [FUSIDIC ACID],MIC,Staphylococcus aureus [1],0.0625 µg/mL
same,MIC,Staphylococcus aureus [2],0.0625 µg/mL
"Cc1c2oc3c(C)ccc(C(=O)N[C@@H]4C(=O)N[C@H](C(C)C)C(=O)N5CCC[C@H]5C(=O)N(C)CC(=O)N(C)[C@@H](C(C)C)C(=O)O[C@@H]4C)c3nc-2c(C(=O)N[C@@H]2C(=O)N[C@H](C(C)C)C(=O)N3CCC[C@H]3C(=O)N(C)CC(=O)N(C)[C@@H](C(C)C)C(=O)O[C@@H]2C)c(N)c1=O [DACTINOMYCIN] (I: T[dV]P[Sar][NMeV] / II: T[dV]P[Sar][NMeV]; ester I:1-I:C, II:1-II:C; linker I:N-II:N via Actinocin(1to9))",MIC,Staphylococcus aureus [1],0.625 µg/mL
same,MIC,Staphylococcus aureus [2],0.625 µg/mL
CO[C@@H]1[C@@H](OC(N)=O)[C@@H](O)[C@H](Oc2ccc3c(O)c(NC(=O)c4ccc(O)c(CC=C(C)C)c4)c(=O)oc3c2C)OC1(C)C [NOVOBIOCIN],MIC,Staphylococcus aureus [1],0.125 µg/mL
same,MIC,Staphylococcus aureus [2],0.125 µg/mL
CCn1cc(C(=O)O)c(=O)c2ccc(C)nc21 [NALIDIXIC ACID],MIC,Staphylococcus aureus [1],50 µg/mL
same,MIC,Staphylococcus aureus [2],100 µg/mL
C/C(=C\C(=O)OCCCCCCCCC(=O)O)C[C@@H]1OC[C@H](C[C@@H]2O[C@H]2[C@@H](C)[C@H](C)O)[C@@H](O)[C@H]1O [MUPIROCIN],MIC,Staphylococcus aureus [1],0.0312 µg/mL
same,MIC,Staphylococcus aureus [2],0.0312 µg/mL
O=C(N[C@H](CO)[C@H](O)c1ccc([N+](=O)[O-])cc1)C(Cl)Cl [CHLORAMPHENICOL],MIC,Staphylococcus aureus [1],8 µg/mL
same,MIC,Staphylococcus aureus [2],8 µg/mL
O=C(O)c1cn(C2CC2)c2cc(N3CCNCC3)c(F)cc2c1=O [CIPROFLOXACIN],MIC,Staphylococcus aureus [1],0.391 µg/mL
same,Selectivity ratio,[3],2
same,MIC,Staphylococcus aureus [2],0.195 µg/mL
c1cc2cc(-c3ccc(-c4cc5ccc(C6=NCCCN6)cc5[nH]4)cc3)[nH]c2cc1C1=NCCCN1,MIC,Staphylococcus aureus [4],0.125 µg/mL
same,MIC,Staphylococcus aureus [5],0.5 µg/mL
same,MIC,Staphylococcus aureus [1],0.5 µg/mL
same,MIC,Staphylococcus aureus [6],0.5 µg/mL
same,MIC,Staphylococcus aureus [7],0.5 µg/mL
same,MIC,Staphylococcus aureus [8],0.5 µg/mL
same,MIC,Staphylococcus aureus [9],0.125 µg/mL
same,MIC,Staphylococcus aureus [10],0.5 µg/mL
same,Activity,Staphylococcus aureus [11],Active
same,pKa,[12],12.8
same,MIC,Staphylococcus aureus [13],0.5 µg/mL
same,Activity,Staphylococcus aureus [14],Active
same,MIC,Staphylococcus aureus [15],0.125 µg/mL
same,MIC,Staphylococcus aureus [2],0.5 µg/mL
same,MIC,Staphylococcus aureus [16],0.5 µg/mL
same,Selectivity ratio,Staphylococcus aureus [17],4
same,MIC,Staphylococcus aureus [18],0.25 µg/mL
NC[C@H]1O[C@H](O[C@H]2[C@H](O)[C@@H](O[C@H]3O[C@H](CO)[C@@H](O)[C@H](N)[C@H]3O)[C@H](N)C[C@@H]2N)[C@H](O)[C@@H](O)[C@@H]1O [KANAMYCIN],MIC,Staphylococcus aureus [1],8 µg/mL
same,Selectivity ratio,[3],4
same,MIC,Staphylococcus aureus [2],2 µg/mL
CCN1CCN(c2cc3c(cc2F)c(=O)c(C(=O)O)cn3C2CC2)CC1 [ENROFLOXACIN],MIC,Staphylococcus aureus [1],0.125 µg/mL
same,MIC,Staphylococcus aureus [2],0.125 µg/mL
c1cc2cc(-c3ccc(-c4cc5ccc(C6=NCCN6)cc5[nH]4)cc3)[nH]c2cc1C1=NCCN1,fold change (FC),Staphylococcus aureus [19],8.7
same,MIC,Staphylococcus aureus [4],0.125 µg/mL
same,MIC,Staphylococcus aureus [5],0.25 µg/mL
same,MIC,Staphylococcus aureus [1],0.5 µg/mL
same,MIC,Staphylococcus aureus [6],0.5 µg/mL
same,fold change (FC),Staphylococcus aureus [20],1.2
same,MIC,Staphylococcus aureus [7],1 µg/mL
same,MIC,Staphylococcus aureus [8],0.5 µg/mL
same,MIC,Staphylococcus aureus [9],0.25 µg/mL
same,MIC,Staphylococcus aureus [10],0.5 µg/mL
same,pKa,[12],9.6
same,MIC,Staphylococcus aureus [13],0.5 µg/mL
same,fold change (FC),Staphylococcus aureus [21],1.3
same,fold change (FC),Staphylococcus aureus [22],4.2
same,fold change (FC),Staphylococcus aureus [23],2.1
same,MIC,Staphylococcus aureus [15],8 µg/mL
same,fold change (FC),Staphylococcus aureus [24],6.8
same,MIC,Staphylococcus aureus [2],0.25 µg/mL
same,MIC,Staphylococcus aureus [16],0.5 µg/mL
same,fold change (FC),Staphylococcus aureus [25],1.2
same,MIC,Staphylococcus aureus [18],0.25 µg/mL
same,fold change (FC),Staphylococcus aureus [26],3.1

# From ChEMBL document CHEMBL1157072 (Bioorg Med Chem, 2010)
